What was measured:
[1] = system: MCF7; assay: Cell cycle arrest in human MCF7 cells assessed as accumulation at G2/M phase at 0.6 uM after 4 hrs by propidium iodide staining based flow cytometric method (reference value: 7.59 to 9.58%); type: functional
[2] = system: MCF7; assay: Induction of apoptosis in human MCF7 cells assessed as viable cells at 12 uM after 24 hrs by Annexin-V-FITC/propidium iodide staining based flow cytometric method (reference value: 91.6 to 92.7%); type: functional; settings: MCF7, 24 h, read-out: Activity
[3] = system: A549; assay: Cytotoxicity against human A549 cells after 24 hrs by MTT assay; type: functional, cell-based; settings: A549, 24 h
In short: (§1)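 In vitro antiproliferative screen by MTT assay against human MCF-7 breast, HeLa cervical, A549 lung adenocarcinoma and HepG-2 hepatoma cells. Output is the IC50.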

[4] = system: MCF7; assay: Cytotoxicity against human MCF7 cells after 24 hrs by MTT assay; type: functional, cell-based; settings: MCF7, 24 h; in short: as §1
[5] = system: MCF7; assay: Induction of apoptosis in human MCF7 cells assessed as early apoptotic cells at 4 uM after 24 hrs by Annexin-V-FITC/propidium iodide staining based flow cytometric method (reference value: 2.36 to 2.86%); type: functional
[6] = system: MCF7; assay: Cell cycle arrest in human MCF7 cells assessed as accumulation at G1 phase at 0.6 uM after 16 hrs by propidium iodide staining based flow cytometric method (reference value: 60.19 to 60.87%); type: functional
[7] = system: MCF7; assay: Induction of apoptosis in human MCF7 cells assessed as viable cells at 4 uM after 24 hrs by Annexin-V-FITC/propidium iodide staining based flow cytometric method (reference value: 91.6 to 92.7%); type: functional; settings: MCF7, 24 h, read-out: Activity
[8] = system: MCF7; assay: Cell cycle arrest in human MCF7 cells assessed as accumulation at G2/M phase at 0.9 uM after 12 hrs by propidium iodide staining based flow cytometric method (reference value: 5.43 to 13.68%); type: functional
[9] = system: L02; assay: Cytotoxicity against human L02 cells after 24 hrs by MTT assay; type: cell-based; settings: L02, 24 h
In short: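 Normal human liver L02 cells were tested at multiple concentrations in an MTT assay. Output is the median cytotoxic concentration (CC50).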

[10] = system: MCF7; assay: Induction of apoptosis in human MCF7 cells assessed as viable cells at 2 uM after 24 hrs by Annexin-V-FITC/propidium iodide staining based flow cytometric method (reference value: 91.6 to 92.7%); type: functional; settings: MCF7, 24 h, read-out: Activity
[11] = system: MCF7; assay: Cell cycle arrest in human MCF7 cells assessed as accumulation at G1 phase at 0.9 uM after 12 hrs by propidium iodide staining based flow cytometric method (reference value: 58.69 to 62.23%); type: functional
[12] = system: MCF7; assay: Induction of apoptosis in human MCF7 cells assessed as early apoptotic cells at 12 uM after 24 hrs by Annexin-V-FITC/propidium iodide staining based flow cytometric method (reference value: 2.36 to 2.86%); type: functional
[13] = system: MCF7; assay: Cell cycle arrest in human MCF7 cells assessed as accumulation at S phase at 0.3 uM after 12 hrs by propidium iodide staining based flow cytometric method (reference value: 27.63 to 32.34%); type: functional
[14] = system: MCF7; assay: Induction of apoptosis in human MCF7 cells assessed as viable cells at 8 uM after 24 hrs by Annexin-V-FITC/propidium iodide staining based flow cytometric method (reference value: 91.6 to 92.7%); type: functional; settings: MCF7, 24 h, read-out: Activity
[15] = system: MCF7; assay: Cell cycle arrest in human MCF7 cells assessed as accumulation at G1 phase at 0.6 uM after 4 hrs by propidium iodide staining based flow cytometric method (reference value: 60.19 to 60.87%); type: functional
[16] = system: HeLa; assay: Cytotoxicity against human HeLa cells after 24 hrs by MTT assay; type: functional, cell-based; in short: as §1
[17] = system: MCF7; assay: Cell cycle arrest in human MCF7 cells assessed as accumulation at G2/M phase at 0.6 uM after 8 hrs by propidium iodide staining based flow cytometric method (reference value: 7.59 to 9.58%); type: functional
[18] = system: MCF7; assay: Cell cycle arrest in human MCF7 cells assessed as accumulation at G2/M phase at 0.3 uM after 12 hrs by propidium iodide staining based flow cytometric method (reference value: 5.43 to 13.68%); type: functional
[19] = system: MCF7; assay: Induction of apoptosis in human MCF7 cells assessed as necrotic cells at 2 uM after 24 hrs by Annexin-V-FITC/propidium iodide staining based flow cytometric method (reference value: 2.35 to 2.49%); type: functional
[20] = system: MCF7; assay: Cell cycle arrest in human MCF7 cells assessed as accumulation at G2/M phase at 0.6 uM after 16 hrs by propidium iodide staining based flow cytometric method (reference value: 7.59 to 9.58%); type: functional
[21] = system: MCF7; assay: Cell cycle arrest in human MCF7 cells assessed as accumulation at S phase at 0.6 uM after 8 hrs by propidium iodide staining based flow cytometric method (reference value: 29.55 to 32.22%); type: functional
[22] = system: MCF7; assay: Cell cycle arrest in human MCF7 cells assessed as accumulation at G1 phase at 0.6 uM after 8 hrs by propidium iodide staining based flow cytometric method (reference value: 60.19 to 60.87%); type: functional
[23] = system: MCF7; assay: Induction of apoptosis in human MCF7 cells assessed as late apoptotic cells at 4 uM after 24 hrs by Annexin-V-FITC/propidium iodide staining based flow cytometric method (reference value: 2 to 3.7%); type: functional
[24] = system: MCF7; assay: Cell cycle arrest in human MCF7 cells assessed as accumulation at S phase at 0.6 uM after 4 hrs by propidium iodide staining based flow cytometric method (reference value: 29.55 to 32.22%); type: functional
[25] = system: MCF7; assay: Induction of apoptosis in human MCF7 cells assessed as late apoptotic cells at 8 uM after 24 hrs by Annexin-V-FITC/propidium iodide staining based flow cytometric method (reference value: 2 to 3.7%); type: functional
[26] = system: MCF7; assay: Induction of apoptosis in human MCF7 cells assessed as necrotic cells at 8 uM after 24 hrs by Annexin-V-FITC/propidium iodide staining based flow cytometric method (reference value: 2.35 to 2.49%); type: functional
[27] = system: MCF7; assay: Induction of apoptosis in human MCF7 cells assessed as necrotic cells at 4 uM after 24 hrs by Annexin-V-FITC/propidium iodide staining based flow cytometric method (reference value: 2.35 to 2.49%); type: functional
[28] = system: MCF7; assay: Cell cycle arrest in human MCF7 cells assessed as accumulation at G2/M phase at 0.6 uM after 12 hrs by propidium iodide staining based flow cytometric method (reference value: 5.43 to 13.68%); type: functional
[29] = system: MCF7; assay: Induction of apoptosis in human MCF7 cells assessed as necrotic cells at 12 uM after 24 hrs by Annexin-V-FITC/propidium iodide staining based flow cytometric method (reference value: 2.35 to 2.49%); type: functional
[30] = system: MCF7; assay: Induction of apoptosis in human MCF7 cells assessed as early apoptotic cells at 8 uM after 24 hrs by Annexin-V-FITC/propidium iodide staining based flow cytometric method (reference value: 2.36 to 2.86%); type: functional
[31] = system: MCF7; assay: Cell cycle arrest in human MCF7 cells assessed as accumulation at G1 phase at 0.3 uM after 12 hrs by propidium iodide staining based flow cytometric method (reference value: 58.69 to 62.23%); type: functional
[32] = system: MCF7; assay: Induction of apoptosis in human MCF7 cells assessed as late apoptotic cells at 12 uM after 24 hrs by Annexin-V-FITC/propidium iodide staining based flow cytometric method (reference value: 2 to 3.7%); type: functional
[33] = system: MCF7; assay: Induction of apoptosis in human MCF7 cells assessed as late apoptotic cells at 2 uM after 24 hrs by Annexin-V-FITC/propidium iodide staining based flow cytometric method (reference value: 2 to 3.7%); type: functional
[34] = system: MCF7; assay: Cell cycle arrest in human MCF7 cells assessed as accumulation at G1 phase at 0.6 uM after 12 hrs by propidium iodide staining based flow cytometric method (reference value: 58.69 to 62.23%); type: functional
[35] = system: MCF7; assay: Cell cycle arrest in human MCF7 cells assessed as accumulation at S phase at 0.6 uM after 12 hrs by propidium iodide staining based flow cytometric method (reference value: 27.63 to 32.34%); type: functional
[36] = system: MCF7; assay: Cell cycle arrest in human MCF7 cells assessed as accumulation at S phase at 0.9 uM after 12 hrs by propidium iodide staining based flow cytometric method (reference value: 27.63 to 32.34%); type: functional
[37] = system: HepG2; assay: Cytotoxicity against human HepG2 cells after 24 hrs by MTT assay; type: functional, cell-based; settings: HepG2, 24 h; in short: as §1
[38] = system: MCF7; assay: Cell cycle arrest in human MCF7 cells assessed as accumulation at S phase at 0.6 uM after 16 hrs by propidium iodide staining based flow cytometric method (reference value: 29.55 to 32.22%); type: functional
[39] = system: MCF7; assay: Induction of apoptosis in human MCF7 cells assessed as early apoptotic cells at 2 uM after 24 hrs by Annexin-V-FITC/propidium iodide staining based flow cytometric method (reference value: 2.36 to 2.86%); type: functional

COc1cc([C@@H]2c3cc4c(cc3[C@H](O)[C@H]3COC(=O)[C@H]23)OCO4)cc(OC)c1OC [PODOFILOX]
Activity [1]: 22.4% | viability at 12 µM [2]: 62.8% | IC50 [3]: 9.34 µM | IC50 [4]: 7.13 µM | Activity [5]: 7.87% | Activity [6]: 11.02% | viability at 4 µM [7]: 79.4% | Activity [8]: 72.04% | IC50 [9]: 3.72 µM | viability at 2 µM [10]: 84.2% | Activity [11]: 8.17% | Activity [12]: 13.4% | Activity [13]: 30.34% | viability at 8 µM [14]: 72.9% | Activity [15]: 47.97% | IC50 [16]: 7.45 µM | Activity [17]: 30.75% | Activity [18]: 29.49% | Activity [19]: 1.69% | Activity [20]: 62.2% | Activity [21]: 31.73% | Activity [22]: 37.52% | Activity [23]: 10.5% | Activity [24]: 29.63% | Activity [25]: 12.4% | Activity [26]: 4.65% | Activity [27]: 2.34% | Activity [28]: 45.4 - 47.67% | Activity [29]: 6.65% | Activity [30]: 10.1% | Activity [31]: 40.17% | Activity [32]: 17.4% | Activity [33]: 8.61% | Activity [34]: 20.81 - 27.26% | Activity [35]: 27.34 - 31.52% | Activity [36]: 19.79% | IC50 [37]: 5.81 µM | Activity [38]: 26.78% | Activity [39]: 5.5%

— ChEMBL document CHEMBL4052804, “Design and synthesis of piperazine acetate podophyllotoxin ester derivatives targeting tubulin depolymerization as new anticancer agents” (Bioorg Med Chem Lett, 2017)
